Laboratory results reported in ChEMBL document CHEMBL5257104, “Identification of a novel spirocyclic Nek2 inhibitor using high throughput virtual screening” (Bioorg Med Chem Lett, 2023).
Calls of active or inactive are those of the source. The rule behind the calls is not given here.

Experiments:
[1] = target: T1, Serine/threonine-protein kinase Nek2 (Homo sapiens, UniProt P51955); test: Inhibition of human recombinant Nek2 in presence of 50 uM ATP by ADP-Glo kinase assay
T1 sequence (P51955 whole entry): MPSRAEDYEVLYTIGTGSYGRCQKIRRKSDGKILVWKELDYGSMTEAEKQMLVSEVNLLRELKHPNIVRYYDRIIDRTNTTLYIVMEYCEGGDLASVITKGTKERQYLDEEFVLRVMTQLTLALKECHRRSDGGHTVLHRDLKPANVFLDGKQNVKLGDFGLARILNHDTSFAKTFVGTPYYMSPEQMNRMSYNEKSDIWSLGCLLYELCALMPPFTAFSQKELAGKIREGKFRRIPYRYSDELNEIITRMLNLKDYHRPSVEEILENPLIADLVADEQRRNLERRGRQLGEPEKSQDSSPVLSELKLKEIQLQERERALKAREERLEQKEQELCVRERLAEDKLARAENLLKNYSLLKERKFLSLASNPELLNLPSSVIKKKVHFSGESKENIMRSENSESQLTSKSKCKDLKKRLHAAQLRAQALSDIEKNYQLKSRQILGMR
In short: (§1)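 Kinase activity was measured at 50 μM ATP using recombinant enzyme. A concentration-response curve was generated for each kinase, and IC50 was obtained by fitting the data.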

[2] = target: Serine/threonine-protein kinase Nek7 (Homo sapiens, UniProt Q8TDX7); test: Inhibition of Nek7 (unknown origin); in short: as §1
Serine/threonine-protein kinase Nek7, sequence (Q8TDX7 whole entry): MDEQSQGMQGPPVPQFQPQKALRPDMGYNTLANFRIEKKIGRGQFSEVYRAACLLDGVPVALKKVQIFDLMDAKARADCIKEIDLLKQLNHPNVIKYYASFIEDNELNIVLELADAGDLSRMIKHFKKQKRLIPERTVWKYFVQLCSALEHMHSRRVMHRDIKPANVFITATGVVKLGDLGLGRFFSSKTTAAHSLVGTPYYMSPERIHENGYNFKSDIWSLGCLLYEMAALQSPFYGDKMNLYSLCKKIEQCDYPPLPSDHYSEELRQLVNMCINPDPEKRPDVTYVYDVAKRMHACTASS

[3] = tested on: A549; test: Cytotoxicity against human A549 cells assessed as inhibition of cell growth by MTT assay; type: functional, cell-based
In short: (§2)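 Cell viability read by MTT assay across a range of concentrations. EC50 taken from the dose-response curve. See Supporting Information, Section III, for details not given here.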

[4] = tested on: MDA-MB-231; test: Cytotoxicity against human MDA-MB-231 cells assessed as inhibition of cell growth by MTT assay; type: functional, cell-based; in short: as §2
[5] = tested on: A549; test: Inhibition of Akt phosphorylation at S473 residue in human A549 cells by Western blotting analysis; type: cell-based; details: dose 5-20 µM
In short: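 A549 cells were treated for 24 h across several concentrations. Ser-473 phospho-Akt was detected by Western blot with GAPDH as the loading control. DMSO served as vehicle control and a reference Nek2 inhibitor as positive control.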

[6] = target: T1, Serine/threonine-protein kinase Nek2; test: Inhibition of human recombinant Nek2 in presence of 150 uM ATP by ADP-Glo kinase assay
In short: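 Recombinant human Nek2 kinase activity assay run with ATP raised threefold, from the standard 50 μM to 150 μM. Inhibitor tested over a concentration series, and IC50 obtained by fitting the concentration-response curve.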

[7] = target: T2, Aurora kinase A (Homo sapiens, UniProt O14965); test: Inhibition of Aurora A (unknown origin); in short: as §1
T2 sequence (O14965 whole entry): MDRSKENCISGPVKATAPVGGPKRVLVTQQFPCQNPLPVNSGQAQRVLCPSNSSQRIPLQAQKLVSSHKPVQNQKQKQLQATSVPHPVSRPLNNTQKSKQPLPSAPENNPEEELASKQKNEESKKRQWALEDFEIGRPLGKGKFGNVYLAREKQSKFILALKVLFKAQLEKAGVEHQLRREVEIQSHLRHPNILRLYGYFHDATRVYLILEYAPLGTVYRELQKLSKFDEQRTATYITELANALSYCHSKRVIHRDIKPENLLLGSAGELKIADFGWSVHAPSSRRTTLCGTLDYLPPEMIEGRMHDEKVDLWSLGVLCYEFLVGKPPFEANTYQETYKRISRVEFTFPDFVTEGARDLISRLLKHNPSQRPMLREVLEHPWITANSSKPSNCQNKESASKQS

[8] = tested on: A549; test: Antimigratory activity against human A549 cells at 50 to 100 uM by wound healing assay; type: functional, cell-based; details: dose 50-100 µM
In short: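 A549 monolayers were scratched and treated. Migration was judged by imaging wound boundaries at the initial scratch (t = 0) and at 24 hr post-treatment, compared with vehicle control.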

[9] = target: Serine/threonine-protein kinase PLK1 (Homo sapiens, UniProt P53350); test: Inhibition of Plk1 (unknown origin); in short: as §1
Serine/threonine-protein kinase PLK1, sequence (P53350 whole entry): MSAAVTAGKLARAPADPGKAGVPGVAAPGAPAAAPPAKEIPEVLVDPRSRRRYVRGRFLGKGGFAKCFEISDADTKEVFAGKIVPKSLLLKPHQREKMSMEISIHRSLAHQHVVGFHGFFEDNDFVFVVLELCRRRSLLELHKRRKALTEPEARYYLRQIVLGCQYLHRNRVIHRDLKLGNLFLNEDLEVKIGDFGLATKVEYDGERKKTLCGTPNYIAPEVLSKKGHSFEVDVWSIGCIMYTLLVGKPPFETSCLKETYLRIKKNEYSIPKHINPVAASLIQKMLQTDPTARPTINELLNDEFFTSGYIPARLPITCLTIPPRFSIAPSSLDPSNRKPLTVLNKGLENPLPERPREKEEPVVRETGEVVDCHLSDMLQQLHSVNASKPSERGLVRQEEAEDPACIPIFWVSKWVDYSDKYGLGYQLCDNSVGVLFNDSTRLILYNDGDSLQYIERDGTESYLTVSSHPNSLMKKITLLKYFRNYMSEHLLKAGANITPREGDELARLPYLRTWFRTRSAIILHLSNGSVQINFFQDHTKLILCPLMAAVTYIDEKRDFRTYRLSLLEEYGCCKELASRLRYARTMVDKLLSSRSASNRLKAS

[10] = target: Cyclin-dependent kinase 1 (Homo sapiens, UniProt P06493); test: Inhibition of CDK1 (unknown origin); in short: as §1
Cyclin-dependent kinase 1, sequence (P06493 whole entry): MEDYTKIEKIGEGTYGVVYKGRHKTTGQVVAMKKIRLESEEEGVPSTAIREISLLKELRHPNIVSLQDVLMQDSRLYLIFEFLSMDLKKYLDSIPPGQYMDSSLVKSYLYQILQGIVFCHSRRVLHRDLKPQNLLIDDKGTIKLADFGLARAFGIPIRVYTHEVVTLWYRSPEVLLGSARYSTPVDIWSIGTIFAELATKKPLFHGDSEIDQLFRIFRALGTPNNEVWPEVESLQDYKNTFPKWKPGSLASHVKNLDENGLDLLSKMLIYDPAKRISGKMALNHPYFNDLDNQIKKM

Structure (SMILES) | IC50 [1] | also measured
O=C1NC2(CCN(S(=O)(=O)c3cccs3)CC2)N=C1c1ccc(Br)cc1 | 5.6 µM | 
O=C1NC2(CCN(C(=O)c3ccccc3)CC2)N=C1c1ccc(Br)cc1 | 9.2 µM | 
O=C1NC2(CCN(S(=O)(=O)c3ccccc3)CC2)N=C1c1ccccc1 | 8.1 µM | 
CC(C)(C)c1ccc(S(=O)(=O)N2CCC3(CC2)N=C(c2ccc(Br)cc2)C(=O)N3)cc1 | 5 µM | 
CN1CCC2(CC1)NCC(=O)N2 | 58.1 µM | 
CS(=O)(=O)N1CCC2(CC1)NCC(=O)N2 | 32.1 µM | 
Cc1ccc(C2=NC3(CCN(S(C)(=O)=O)CC3)NC2=O)cc1C | 3.2 µM | 
CCOC(=O)c1ccc(S(=O)(=O)N2CCC3(CC2)N=C(c2ccc(Br)cc2)C(=O)N3)cc1 | 14.6 µM | 
O=C1NC2(CCN(S(=O)(=O)c3ccccc3)CC2)N=C1c1ccc(Cl)cc1 | 6 µM | 
Cc1cc(C)c(S(=O)(=O)N2CCC3(CC2)N=C(c2ccc(Br)cc2)C(=O)N3)c(C)c1 | 9.8 µM | 
Cc1ccc(S(=O)(=O)N2CCC3(CC2)N=C(c2ccc(Br)cc2)C(=O)N3)cc1C | 12.3 µM | 
Cc1ccc(C2=NC3(CCN(S(C)(=O)=O)CC3)NC2=O)cc1 | 4.9 µM | 
CS(=O)(=O)N1CCC2(CC1)N=C(c1ccc(Br)cc1)C(=O)N2 | 2.4 µM | IC50 [2]: 28.8 µM; IC50 [3]: 22.7 µM; IC50 [4]: 18.1 µM; inhibition [5]: Dose-Dependent Effect; IC50 [6]: 17.1 µM; IC50 [7]: 21.3 µM; Activity [8]: Active; IC50 [9]: 20.4 µM; IC50 [10]: 29.3 µM
O=C1CNC2(CCNCC2)N1 | 32.5 µM | 
O=C1NC2(CCN(S(=O)(=O)c3ccccc3)CC2)N=C1c1ccc(F)cc1 | 4.5 µM | 
CC(C)(C)c1ccc(C2=NC3(CCN(S(C)(=O)=O)CC3)NC2=O)cc1 | 8.7 µM | 
O=C1NC2(CCN(S(=O)(=O)c3ccccc3)CC2)N=C1c1ccc(Br)cc1 | 9.3 µM | 
O=C1NC2(CCN(S(=O)(=O)Cc3ccccc3)CC2)N=C1c1ccc(Br)cc1 | 6.8 µM | 
